Measured values of several laboratories.
Lines come from different studies, so protocols differ. In brackets after ≈: the same amount, converted by molar mass.

CC(=O)O[C@H]1C(=O)[C@@]2(C)[C@H]([C@H](OC(=O)c3ccccc3)[C@]3(O)C[C@H](OC(=O)[C@H](O)[C@@H](NC(=O)c4ccccc4)c4ccccc4)C(C)=C1C3(C)C)[C@]1(OC(C)=O)CO[C@@H]1C[C@@H]2O  IC50 (human Rhabdomyosarcoma cell; cell growth or viability, MTT; 48 h): 6.13 µM
Cc1cc(Nc2ncc(Cl)c(Nc3ccccc3S(=O)(=O)C(C)C)n2)c(OC(C)C)cc1C1CCNCC1  inhibition (NCI-H3122; cell growth or viability, MTT; 10 µg/mL, 72 h): 93%
CN(C)[C@@H]1C(O)=C(C(N)=O)C(=O)[C@@]2(O)C(O)=C3C(=O)c4c(O)c(-c5ccccc5)nc(Cl)c4C[C@H]3C[C@@H]12.Cl  MIC (Enterobacter cloacae; microbial growth, broth dilution; ATCC13047): > 32 µg/mL
C[C@@H](Oc1cc(-c2cnn(C3CCNCC3)c2)cnc1N)c1c(Cl)ccc(F)c1Cl  inhibition (NCI-H3122; cell growth or viability, MTT; 5 µg/mL, 72 h): 85.8%
C=CCn1c(-c2ccc([N+](=O)[O-])cc2)nc2ccccc21  IC50 (human Rhabdomyosarcoma cell; cell growth or viability, MTT): 32.6 µM
CN(C)[C@@H]1C(O)=C(C(N)=O)C(=O)[C@@]2(O)C(O)=C3C(=O)c4c(cnc(-c5ccccc5)c4O)C[C@H]3C[C@@H]12.Cl.Cl  MIC (Enterobacter cloacae; microbial growth, broth dilution; ATCC13047): > 32 µg/mL
O=C(O)c1cn(C2CC2)c2cc(N3CCNCC3)c(F)cc2c1=O  MIC (Serratia marcescens; microbial growth; DSM30121): 0.5 µg/mL (≈ 1.51 µM)
Oc1ccccc1-c1nc2ccccc2[nH]1  IC50 (human Rhabdomyosarcoma cell; cell growth or viability, MTT; 48 h): 15.4 µM
CN(C)[C@@H]1C(O)=C(C(N)=O)C(=O)[C@@]2(O)C(O)=C3C(=O)c4c(O)c(N)nc(Cl)c4C[C@H]3C[C@@H]12  MIC (Enterobacter cloacae; microbial growth, broth dilution; ATCC13047): 1 µg/mL (≈ 2.15 µM)
O=[N+]([O-])c1ccc(-c2nc3ccccc3n2Cc2ccccc2)cc1  IC50 (human Rhabdomyosarcoma cell; cell growth or viability, MTT): 7.44 µM
CN(C)c1cc(CNCC(C)(C)C)c(O)c2c1C[C@H]1C[C@H]3[C@H](N(C)C)C(O)=C(C(N)=O)C(=O)[C@@]3(O)C(O)=C1C2=O  MIC (Enterobacter cloacae; microbial growth, broth dilution; ATCC13047): 4 µg/mL (≈ 7.19 µM)
C/C=C(\C)c1cc(O)c(C)c(OC(=O)c2c(C)cc(O)c(Cl)c2O)c1  MIC (Enterococcus gallinarum; microbial growth, broth dilution; GALLINARUM): 8 µg/mL (≈ 22.1 µM)
